In ChEMBL document CHEMBL1132173, “Novel derivatives of 2-pyridinemethylamine as selective, potent, and orally active agonists at 5-HT1A receptors” (J Med Chem, 1999):

Legend:
[1] = biological target: T1, 5-hydroxytryptamine receptor 1A (Homo sapiens, UniProt P08908); experiment: In vitro effective concentration required to inhibit forskolin-stimulated cAMP levels in HA7 cells expressing human 5-HT1A receptor; format: functional, cell-based
T1 sequence (P08908 whole entry): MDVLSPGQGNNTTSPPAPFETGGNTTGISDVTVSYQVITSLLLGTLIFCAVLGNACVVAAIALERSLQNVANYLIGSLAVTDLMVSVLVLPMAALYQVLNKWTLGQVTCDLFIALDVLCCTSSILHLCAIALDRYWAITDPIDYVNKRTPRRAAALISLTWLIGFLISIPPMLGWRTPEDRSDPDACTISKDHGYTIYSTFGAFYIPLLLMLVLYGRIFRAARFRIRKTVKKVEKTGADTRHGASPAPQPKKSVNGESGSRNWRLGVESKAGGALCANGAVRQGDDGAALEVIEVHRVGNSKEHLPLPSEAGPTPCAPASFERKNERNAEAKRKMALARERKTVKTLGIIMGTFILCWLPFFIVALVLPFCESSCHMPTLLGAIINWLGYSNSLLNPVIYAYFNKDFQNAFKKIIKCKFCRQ
Summary of the method: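 HeLa HA7 cells stably expressing human 5-HT1A, at 80–90% confluency, antibiotic-free for 24 h. Preincubated 10 min at RT in DMEM/10 mM Hepes, then drug at 0.1 nM–100 µM with 100 µM forskolin and 100 µM IBMX for 10 min at RT. Stopped with 0.1 N HCl; cAMP by radioimmunoassay as % of forskolin control; pEC50.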

[2] = biological target: T2, Adrenergic receptor alpha-1 (Rattus norvegicus, UniProt P15823+P23944+P43140); experiment: Binding affinity towards Alpha-1 adrenergic receptor using prazosin as a radioligand in rat cortex
T2 sequence (P15823 whole entry): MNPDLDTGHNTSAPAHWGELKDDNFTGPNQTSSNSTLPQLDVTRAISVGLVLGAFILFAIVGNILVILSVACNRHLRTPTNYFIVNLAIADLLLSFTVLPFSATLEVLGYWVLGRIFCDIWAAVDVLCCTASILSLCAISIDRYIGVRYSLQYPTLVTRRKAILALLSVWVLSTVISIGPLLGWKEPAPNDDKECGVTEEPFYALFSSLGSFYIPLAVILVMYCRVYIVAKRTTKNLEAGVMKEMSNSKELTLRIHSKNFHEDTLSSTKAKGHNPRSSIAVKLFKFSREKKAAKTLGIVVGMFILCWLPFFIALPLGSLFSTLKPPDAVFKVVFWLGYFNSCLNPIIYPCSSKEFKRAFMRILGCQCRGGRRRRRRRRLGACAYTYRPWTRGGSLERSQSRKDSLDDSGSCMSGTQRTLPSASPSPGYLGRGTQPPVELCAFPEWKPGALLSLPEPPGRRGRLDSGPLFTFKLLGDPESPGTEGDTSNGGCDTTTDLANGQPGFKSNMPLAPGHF
T2 sequence (P23944 whole entry): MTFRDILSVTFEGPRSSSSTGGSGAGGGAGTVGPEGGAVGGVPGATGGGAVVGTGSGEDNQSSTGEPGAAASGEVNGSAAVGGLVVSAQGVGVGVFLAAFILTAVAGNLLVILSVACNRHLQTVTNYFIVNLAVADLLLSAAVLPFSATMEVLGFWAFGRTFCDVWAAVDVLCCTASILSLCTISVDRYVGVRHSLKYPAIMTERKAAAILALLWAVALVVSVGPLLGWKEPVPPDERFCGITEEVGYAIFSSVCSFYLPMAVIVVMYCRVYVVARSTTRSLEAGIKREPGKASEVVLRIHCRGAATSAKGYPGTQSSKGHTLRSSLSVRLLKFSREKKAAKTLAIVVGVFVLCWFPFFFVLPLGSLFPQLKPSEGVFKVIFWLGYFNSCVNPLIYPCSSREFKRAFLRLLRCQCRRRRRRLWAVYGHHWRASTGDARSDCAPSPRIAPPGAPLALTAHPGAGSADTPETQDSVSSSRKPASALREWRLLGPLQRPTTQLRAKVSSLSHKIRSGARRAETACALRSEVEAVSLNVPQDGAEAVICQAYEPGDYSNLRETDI
T2 sequence (P43140 whole entry): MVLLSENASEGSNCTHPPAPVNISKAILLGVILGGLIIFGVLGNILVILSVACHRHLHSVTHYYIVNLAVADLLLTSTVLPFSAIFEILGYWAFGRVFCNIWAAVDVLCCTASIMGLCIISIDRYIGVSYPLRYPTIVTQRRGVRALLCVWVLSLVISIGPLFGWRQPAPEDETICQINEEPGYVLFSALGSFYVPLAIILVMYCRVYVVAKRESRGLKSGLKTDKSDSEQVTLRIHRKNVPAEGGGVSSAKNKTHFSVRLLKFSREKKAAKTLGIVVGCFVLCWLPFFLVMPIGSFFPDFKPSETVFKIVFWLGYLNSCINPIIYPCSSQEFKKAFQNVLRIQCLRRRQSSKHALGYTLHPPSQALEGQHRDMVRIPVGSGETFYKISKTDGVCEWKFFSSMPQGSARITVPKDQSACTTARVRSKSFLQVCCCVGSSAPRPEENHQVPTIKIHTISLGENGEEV
Summary of the method: (§1)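 Rat tissue membranes, competition against radioligand at 23 °C. Nonspecific binding: 5-HT for 5-HT1A (30 min), (+)-butaclamol for D2 (60 min), phentolamine for α1 (30 min). Tris HCl 50 mM pH 7.4 buffers. Filtration through glass-fibre filters, then scintillation counting. Run in triplicate; IC50 by nonlinear regression; Ki by Cheng–Prusoff; mean pKi of three determinations.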

[3] = system: Rattus norvegicus; experiment: Effective intraperitoneal dose in vivo in rat after 15 mins to induce lower lip retraction; format: functional; settings: ip, 0.25 h
Summary of the method: (§2)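 Observed in 10 min windows centred 15 and 60 min post-dose, 10 s each minute, scoring lower lip retraction present or absent (0–10).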

[4] = system: Rattus norvegicus; experiment: Effective intraperitoneal dose in vivo in rat after 60 mins to induce lower lip retraction; format: functional; settings: ip, 1 h; summary of the method: as §2
[5] = system: Rattus norvegicus; experiment: Induction of lower lip retraction in rat 60 min after administration, effective peroral dose determined in vivo; format: functional; settings: po, 1 h; summary of the method: as §2
[6] = biological target: T3, 5-hydroxytryptamine receptor 1A (Rattus norvegicus, UniProt P19327); experiment: Binding affinity towards 5-hydroxytryptamine 1A receptor in rat cortex using [3H]8-OH-DPAT as a radioligand; summary of the method: as §1
T3 sequence (P19327 whole entry): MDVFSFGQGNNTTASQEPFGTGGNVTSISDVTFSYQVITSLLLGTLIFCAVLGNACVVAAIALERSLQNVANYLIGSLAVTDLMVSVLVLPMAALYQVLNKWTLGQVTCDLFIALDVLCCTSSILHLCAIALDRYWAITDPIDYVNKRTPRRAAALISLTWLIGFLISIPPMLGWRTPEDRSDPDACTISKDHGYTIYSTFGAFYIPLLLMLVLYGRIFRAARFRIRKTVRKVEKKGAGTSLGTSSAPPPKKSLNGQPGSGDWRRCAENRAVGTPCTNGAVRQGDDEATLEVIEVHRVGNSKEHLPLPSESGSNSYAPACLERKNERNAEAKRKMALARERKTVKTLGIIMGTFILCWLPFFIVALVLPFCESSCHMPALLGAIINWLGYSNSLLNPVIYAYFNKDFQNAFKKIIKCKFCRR

[7] = biological target: D(2) dopamine receptor (Rattus norvegicus, UniProt P61169); experiment: Binding affinity towards Dopamine receptor D2 in rat striatum using YM-09151-2 as a radioligand; format: tissue-based; summary of the method: as §1
Sequence of D(2) dopamine receptor (P61169 whole entry): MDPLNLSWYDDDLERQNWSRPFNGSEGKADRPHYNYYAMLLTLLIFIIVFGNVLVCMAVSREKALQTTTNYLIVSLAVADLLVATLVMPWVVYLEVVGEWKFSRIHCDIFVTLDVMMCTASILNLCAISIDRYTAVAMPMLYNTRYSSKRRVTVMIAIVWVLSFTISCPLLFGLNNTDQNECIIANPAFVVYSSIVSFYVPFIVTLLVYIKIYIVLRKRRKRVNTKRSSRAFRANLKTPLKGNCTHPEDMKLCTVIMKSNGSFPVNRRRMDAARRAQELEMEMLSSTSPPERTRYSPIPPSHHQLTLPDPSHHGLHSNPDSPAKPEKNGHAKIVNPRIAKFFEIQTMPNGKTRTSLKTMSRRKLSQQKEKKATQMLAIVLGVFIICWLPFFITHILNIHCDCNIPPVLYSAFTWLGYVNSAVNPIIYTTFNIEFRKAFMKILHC

[8] = organism: Rattus norvegicus; experiment: Potency to produce a significant inhibition of immobility in rat; format: functional
Summary of the method: (§3)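 Rat forced swim, 5 min test 24 h after a 15 min pre-swim, with oral dose (10 mL/kg) 60 min before the test, n = 10 per dose. Significant response: immobility <138 s, a value seen in <5% of vehicle controls. ED50 by linear interpolation of % responders.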

[9] = organism: Rattus norvegicus; experiment: Maximum inhibition of immobility in the rat (Expressed as percentage of immobility observed in vehicle controls); format: functional
Summary of the method: (§4)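 Rat forced swim: 15 min pre-swim in 17 cm water at 25 °C, then 5 min test 24 h later with blind scoring of immobility. Oral dosing (10 mL/kg) 60 min before the test, n = 10 per dose. Inhibition is the difference in median immobility from vehicle controls, as % of the control median.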

[10] = organism: Rattus norvegicus; experiment: Potency to produce a significant inhibition of immobility in the rat; format: functional; summary of the method: as §3
[11] = organism: Rattus norvegicus; experiment: Maximum inhibition of immobility in the rat.(Expressed as percentage of immobility observed in vehicle controls); format: functional; summary of the method: as §4
[12] = organism: Rattus norvegicus; experiment: Potency to produce a significant inhibition of immobility in the rat.; format: functional; summary of the method: as §3
[13] = system: Rattus norvegicus; experiment: Effective dose in vivo in rat to induce lower lip retraction; format: functional; summary of the method: as §2

SMILES | EC50 [1] [nM] | Log Ki [2] | Ki [6] [nM] | Ki [7] [nM] | ED50 [3] [mg/kg] | ED50 [4] [mg/kg] | ED50 [5] [mg/kg] | ED50 [8] [mg/kg] | Inhibition [9] [%] | ED50 [10] [mg/kg] | Inhibition [11] [%] | ED50 [12] [mg/kg] | ED50 [13] [mg/kg]
O=C(c1ccc(Cl)c(Cl)c1)N1CCC(F)(CNCc2cccc(-c3cccs3)n2)CC1 | 12 | -6.72 | 1.23 | 457 | 0.32 | 0.32 | 1.3 | – | – | – | – | – | –
CN(C)CCCN1c2ccccc2CCc2ccccc21 [IMIPRAMINE] | – | – | – | – | – | – | – | 80 | 31 | – | – | – | –
O=C(c1ccc(Cl)c(Cl)c1)N1CCC(F)(CNCc2cccc(N3CCC3)n2)CC1 | 10.7 | -6.35 | 0.2 | 309 | 0.32 | 0.45 | 0.45 | – | – | – | – | – | –
O=C(c1ccc(Cl)c(Cl)c1)N1CCC(F)(CNCc2cccc(-c3nccs3)n2)CC1 | 22.9 | -6.26 | 0.794 | 3390 | 0.45 | 0.89 | 1.3 | – | – | – | – | – | –
CN(C)c1cccc(CNCC2(F)CCN(C(=O)c3cccc(Cl)c3)CC2)n1 | 10 | -6.81 | 0.0977 | 617 | 0.08 | 0.11 | 0.32 | – | – | – | – | – | –
O=C(c1ccc(Cl)c(Cl)c1)N1CCC(F)(CNCc2cccc(-c3cnco3)n2)CC1 | 8.91 | -5.9 | 0.468 | 2240 | 0.32 | 0.32 | 1.3 | – | – | – | – | – | –
CCc1ccc(CNCC2(F)CCN(C(=O)c3ccc(F)c(Cl)c3)CC2)nc1 | 407 | – | 8.91 | – | 1.3 | – | 1.8 | – | – | – | – | – | –
O=C(c1ccc(Cl)c(Cl)c1)N1CCC(F)(CNCc2cccc(-n3cccn3)n2)CC1 | 28.2 | – | 0.204 | – | – | – | – | – | – | – | – | – | 1.3

Further compounds by falling EC50 [1], results first:

EC50 [1] [nM] | Log Ki [2] | Ki [6] [nM] | Ki [7] [nM] | SMILES | ED50 [3] [mg/kg] | ED50 [4] [mg/kg] | ED50 [5] [mg/kg] | ED50 [8] [mg/kg] | Inhibition [9] [%] | ED50 [10] [mg/kg] | Inhibition [11] [%] | ED50 [12] [mg/kg] | ED50 [13] [mg/kg]
6.61 | -6.92 | – | – | CNc1cccc(CNCC2(F)CCN(C(=O)c3ccc(Cl)c(Cl)c3)CC2)n1 | 0.11 | 0.23 | 0.32 | – | – | – | – | – | –
5.75 | -6.86 | 0.269 | 129 | Cc1ccc(C(=O)N2CCC(F)(CNCc3cccc(N(C)C)n3)CC2)cc1Cl | 0.08 | 0.08 | 0.32 | – | – | – | – | – | –
3.63 | -6.68 | – | – | CN(C)c1cccc(CNCC2(F)CCN(C(=O)c3ccc(F)c(Cl)c3)CC2)n1 | 0.29 | 0.11 | 0.16 | – | – | – | >80 | 0.16 | –
3.47 | -6.12 | – | – | O=C(c1ccc(F)c(Cl)c1)N1CCC(F)(CNCc2cccc(-c3ccco3)n2)CC1 | 0.08 | 0.11 | 0.32 | 0.09 | >80 | – | – | – | –
2.95 | -6.76 | – | – | CN(C)c1cccc(CNCC2(F)CCN(C(=O)c3ccc(Cl)c(Cl)c3)CC2)n1 | 0.62 | 0.45 | 0.32 | – | – | – | – | – | –
2.63 | -6.39 | 1.05 | 1200 | O=C(c1ccc(Cl)c(Cl)c1)N1CCC(F)(CNCc2cccc(-c3ccco3)n2)CC1 | 0.16 | 0.23 | 0.32 | – | – | – | – | – | –
2.14 | – | – | – | CNc1nc(CNCC2(F)CCN(C(=O)c3ccc(F)c(Cl)c3)CC2)ccc1C | 0.02 | – | 0.08 | – | – | 0.05 | >80 | – | –
1.12 | -6.1 | 0.302 | 4070 | O=C(c1ccc(Cl)c(Cl)c1)N1CCC(F)(CNCc2cccc(-c3cc[nH]n3)n2)CC1 | 0.32 | 0.32 | 1.3 | – | – | – | – | – | –
